Results on eight molecules are retold here after ChEMBL document CHEMBL4017533, “Molecular Recognition of Agonists and Antagonists by the Nucleotide-Activated G Protein-Coupled P2Y2 Receptor” (J Med Chem, 2017).

For experiment [1], the species on record is Homo sapiens. The experiment can be described thus: Selectivity ratio of IC50 for P2Y2 receptor Y114F mutant (unknown origin) to IC50 for wild type P2Y2 receptor (unknown origin). Summed up: (§1)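 Human P2Y2R, wild type or single point mutant, retrovirally transduced into 1321N1 astrocytoma cells and selected with G418. Cells were seeded at 50000/well overnight, loaded with fluo-4 AM for 1 h in HBSS, and preincubated with antagonist for 30 min. UTP was then injected at its EC80 for that cell line. Calcium fluorescence was read at ex 488/em 525 nm. IC50 was fitted by nonlinear regression (n ≥ 3), and the ratio was taken as mutant IC50 over wild-type IC50.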

The species named for experiment [2] is Homo sapiens. The experiment can be described thus: Selectivity ratio of IC50 for P2Y2 receptor F261A mutant (unknown origin) to IC50 for wild type P2Y2 receptor (unknown origin).
The species named for experiment [3] is Homo sapiens. The experiment can be described thus: Selectivity ratio of IC50 for P2Y2 receptor Y288F mutant (unknown origin) to IC50 for wild type P2Y2 receptor (unknown origin). In short, it runs like this:
as §1

Experiment [4] is filed under the species Homo sapiens. The experiment can be described thus: Selectivity ratio of IC50 for P2Y2 receptor Y268F mutant (unknown origin) to IC50 for wild type P2Y2 receptor (unknown origin). In short, it runs like this:
as §1

The species named for experiment [5] is Homo sapiens. In words: Selectivity ratio of IC50 for P2Y2 receptor R194H mutant (unknown origin) to IC50 for wild type P2Y2 receptor (unknown origin).
The target in experiment [6] is T1, P2Y purinoceptor 2 (Homo sapiens, UniProt P41231). In words: Antagonist activity at wild type P2Y2 receptor (unknown origin) expressed in human 1321N1 astrocytoma cells assessed as inhibition of UTP-induced increase in intracellular calcium mobilization preincubated for 30 mins followed by UTP addition measured after 1 hr by Fluo-4 AM dye based fluorescence assay. The experiment is classed as functional, cell-based. In short, it runs like this:
(§2)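 Stably transduced 1321N1 cells expressing wt or mutant human P2Y2R were loaded with fluo-4 AM/Pluronic F-127 in HBSS for 1 h. Test compound was preincubated for 30 min, then UTP was injected at the EC80 determined for each cell line. Calcium fluorescence was read at ex 488/em 525 nm. IC50 was obtained by nonlinear regression, n ≥ 3.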

Experiment [7] is filed under the species Homo sapiens. The experiment can be described thus: Selectivity ratio of EC50 for P2Y2 receptor R272A mutant (unknown origin) to EC50 for wild type P2Y2 receptor (unknown origin).
Experiment [8] relates to P2Y purinoceptor 2 (Homo sapiens), P41231 [Y114F]. In words: Antagonist activity at […] P2Y2 receptor Y114F mutant (unknown origin) expressed in human 1321N1 astrocytoma cells assessed as inhibition of UTP-induced increase in intracellular calcium mobilization preincubated for 30 mins followed by UTP addition measured after 1 hr by Fluo-4 AM dye based fluorescence assay. It is filed as functional, cell-based. Summed up: as §2
Chain of P2Y purinoceptor 2 (Homo sapiens), P41231 [Y114F] (P41231 whole entry Y114F): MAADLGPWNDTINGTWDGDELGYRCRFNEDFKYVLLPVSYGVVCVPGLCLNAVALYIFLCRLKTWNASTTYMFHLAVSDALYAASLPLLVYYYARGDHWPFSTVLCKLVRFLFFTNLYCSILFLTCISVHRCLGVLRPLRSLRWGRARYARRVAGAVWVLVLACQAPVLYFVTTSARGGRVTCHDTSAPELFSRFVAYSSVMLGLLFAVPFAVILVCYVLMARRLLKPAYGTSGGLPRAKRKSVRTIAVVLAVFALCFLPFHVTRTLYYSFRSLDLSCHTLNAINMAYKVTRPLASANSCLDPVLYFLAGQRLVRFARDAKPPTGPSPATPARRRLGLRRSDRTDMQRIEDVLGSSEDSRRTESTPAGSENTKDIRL

The species named for experiment [9] is Homo sapiens. The experiment can be described thus: Antagonist activity at […] P2Y2 receptor R194H mutant (unknown origin) expressed in human 1321N1 astrocytoma cells assessed as inhibition of UTP-induced increase in intracellular calcium mobilization preincubated for 30 mins followed by UTP addition measured after 1 hr by Fluo-4 AM dye based fluorescence assay. The experiment is classed as cell-based. Summed up: as §2
On the technique in general: A change in cytosolic calcium serves as a functional read-out for many receptors and channels.

The species named for experiment [10] is Homo sapiens. The experiment can be described thus: Antagonist activity at […] P2Y2 receptor Y114A mutant (unknown origin) expressed in human 1321N1 astrocytoma cells assessed as inhibition of UTP-induced increase in intracellular calcium mobilization preincubated for 30 mins followed by UTP addition measured after 1 hr by Fluo-4 AM dye based fluorescence assay. It is filed as cell-based. Summed up: as §2

Experiment [11] is filed under the species Homo sapiens. In words: Selectivity ratio of EC50 for P2Y2 receptor R194A mutant (unknown origin) to EC50 for wild type P2Y2 receptor (unknown origin).
In experiment [12] the test system is P2Y purinoceptor 2 (Homo sapiens), P41231 [Y114F]. In words: Agonist activity at P2Y2 receptor Y114F mutant (unknown origin) expressed in human 1321N1 astrocytoma cells assessed as increase in intracellular calcium mobilization after 1 hr by Fluo-4 AM dye based fluorescence assay. It is filed as functional, cell-based. Summed up:
(§3)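 Human 1321N1 astrocytoma cells stably carrying wt or point-mutant human P2Y2R, introduced by retrovirus and selected with G418, plated at 50000 cells/well the day before. Cells loaded with fluo-4 AM plus Pluronic F-127 in HBSS for 1 h, then washed. Agonist added at graded concentrations, fluorescence read at ex 488/em 525 nm. […] Carbachol 100 μM acting on endogenous M3 served as the maximum reference.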

For experiment [13], the species on record is Homo sapiens. In words: Selectivity ratio of EC50 for P2Y2 receptor Y268F mutant (unknown origin) to EC50 for wild type P2Y2 receptor (unknown origin).
Experiment [14] concerns the target T1, P2Y purinoceptor 2. In words: Agonist activity at wild type P2Y2 receptor (unknown origin) expressed in human 1321N1 astrocytoma cells assessed as increase in intracellular calcium mobilization after 1 hr by Fluo-4 AM dye based fluorescence assay. The experiment is classed as functional, cell-based. Summed up: as §3
The test system of experiment [15] is P2Y purinoceptor 2 (Homo sapiens), P41231 [Y288A]. The experiment can be described thus: Agonist activity at P2Y2 receptor Y288A mutant (unknown origin) expressed in human 1321N1 astrocytoma cells assessed as increase in intracellular calcium mobilization after 1 hr by Fluo-4 AM dye based fluorescence assay. It is filed as functional, cell-based. Summed up: as §3
Chain of P2Y purinoceptor 2 (Homo sapiens), P41231 [Y288A] (P41231 whole entry Y288A): as the sequence (P41231 whole entry Y114F) above, with F114Y, Y288A counted along it

Experiment [16] relates to P2Y purinoceptor 2 (Homo sapiens), P41231 [R292A]. In words: Agonist activity at P2Y2 receptor R292A mutant (unknown origin) expressed in human 1321N1 astrocytoma cells assessed as increase in intracellular calcium mobilization after 1 hr by Fluo-4 AM dye based fluorescence assay. The experiment is classed as functional, cell-based. In short, it runs like this:
as §3

The species named for experiment [17] is Homo sapiens. In words: Selectivity ratio of EC50 for P2Y2 receptor F111A mutant (unknown origin) to EC50 for wild type P2Y2 receptor (unknown origin).
The species entered for experiment [18] is Homo sapiens. In words: Selectivity ratio of EC50 for P2Y2 receptor F261A mutant (unknown origin) to EC50 for wild type P2Y2 receptor (unknown origin).
In experiment [19] the target is P2Y purinoceptor 2 (Homo sapiens, UniProt P41231, S193A). In words: Agonist activity at P2Y2 receptor S193A mutant (unknown origin) expressed in human 1321N1 astrocytoma cells assessed as increase in intracellular calcium mobilization after 1 hr by Fluo-4 AM dye based fluorescence assay. The experiment is classed as functional, cell-based. Summed up: as §3
Chain of P2Y purinoceptor 2 (Homo sapiens, UniProt P41231, S193A) (P41231 whole entry S193A): as the sequence (P41231 whole entry Y114F) above, with F114Y, S193A counted along it
Experiment [20] concerns P2Y purinoceptor 2 (Homo sapiens), P41231 [R110A]. In words: Agonist activity at P2Y2 receptor R110A mutant (unknown origin) expressed in human 1321N1 astrocytoma cells assessed as increase in intracellular calcium mobilization after 1 hr by Fluo-4 AM dye based fluorescence assay. It is filed as functional, cell-based. In short, it runs like this:
as §3

The species named for experiment [21] is Homo sapiens. In words: Selectivity ratio of EC50 for P2Y2 receptor R194H mutant (unknown origin) to EC50 for wild type P2Y2 receptor (unknown origin).
Experiment [22] is filed under the species Homo sapiens. In words: Selectivity ratio of EC50 for P2Y2 receptor S193A mutant (unknown origin) to EC50 for wild type P2Y2 receptor (unknown origin).
Experiment [23] is filed under the species Homo sapiens. The experiment can be described thus: Selectivity ratio of EC50 for P2Y2 receptor Y114F mutant (unknown origin) to EC50 for wild type P2Y2 receptor (unknown origin).
In experiment [24] the target is P2Y purinoceptor 2 (Homo sapiens, UniProt P41231, Y288F). In words: (§4) Agonist activity at P2Y2 receptor Y288F mutant (unknown origin) expressed in human 1321N1 astrocytoma cells assessed as increase in intracellular calcium mobilization after 1 hr by Fluo-4 AM dye based fluorescence assay. It is filed as functional, cell-based. In short, it runs like this:
as §3

For experiment [25], the species on record is Homo sapiens. In words: Agonist activity at P2Y2 receptor R194A mutant (unknown origin) expressed in human 1321N1 astrocytoma cells assessed as increase in intracellular calcium mobilization after 1 hr by Fluo-4 AM dye based fluorescence assay. The experiment is classed as cell-based. In short, it runs like this: as §3
The test system of experiment [26] is P2Y purinoceptor 2 (Homo sapiens), P41231 [R265A]. The experiment can be described thus: Agonist activity at P2Y2 receptor R265A mutant (unknown origin) expressed in human 1321N1 astrocytoma cells assessed as increase in intracellular calcium mobilization after 1 hr by Fluo-4 AM dye based fluorescence assay. The experiment is classed as functional, cell-based. In short, it runs like this:
as §3

Experiment [27] is filed under the species Homo sapiens. The experiment can be described thus: Selectivity ratio of EC50 for P2Y2 receptor Y288F mutant (unknown origin) to EC50 for wild type P2Y2 receptor (unknown origin).
The target in experiment [28] is P2Y purinoceptor 2 (Homo sapiens, UniProt P41231, H184A). In words: Agonist activity at P2Y2 receptor H184A mutant (unknown origin) expressed in human 1321N1 astrocytoma cells assessed as increase in intracellular calcium mobilization after 1 hr by Fluo-4 AM dye based fluorescence assay. It is filed as functional, cell-based. In short, it runs like this: as §3
Chain of P2Y purinoceptor 2 (Homo sapiens, UniProt P41231, H184A) (P41231 whole entry H184A): as the sequence (P41231 whole entry Y114F) above, with F114Y, H184A counted along it

Experiment [29] is filed under the species Homo sapiens. In words: Selectivity ratio of EC50 for P2Y2 receptor Y269F mutant (unknown origin) to EC50 for wild type P2Y2 receptor (unknown origin).
In experiment [30] the test system is P2Y purinoceptor 2 (Homo sapiens), P41231 [F261A]. The experiment can be described thus: Agonist activity at P2Y2 receptor F261A mutant (unknown origin) expressed in human 1321N1 astrocytoma cells assessed as increase in intracellular calcium mobilization after 1 hr by Fluo-4 AM dye based fluorescence assay. It is filed as functional, cell-based. Summed up: as §3
Chain of P2Y purinoceptor 2 (Homo sapiens), P41231 [F261A] (P41231 whole entry F261A): as the sequence (P41231 whole entry Y114F) above, with F114Y, F261A counted along it

The species named for experiment [31] is Homo sapiens. In words: Selectivity ratio of EC50 for P2Y2 receptor H184A mutant (unknown origin) to EC50 for wild type P2Y2 receptor (unknown origin).
The subject of experiment [32] is P2Y purinoceptor 2 (Homo sapiens), P41231 [Y288F]. The description is as §4. The experiment is classed as functional, cell-based. Summed up: as §3

Structures are written as SMILES. The source made the active and inactive calls. The rule behind the calls is not given here.

T1 sequence (P41231 whole entry): as the sequence (P41231 whole entry Y114F) above, with F114Y counted along it
Chain of P2Y purinoceptor 2 (Homo sapiens), P41231 [R265A] (P41231 whole entry R265A): as the sequence (P41231 whole entry Y114F) above, with F114Y, R265A counted along it
Chain of P2Y purinoceptor 2 (Homo sapiens), P41231 [R292A] (P41231 whole entry R292A): as the sequence (P41231 whole entry Y114F) above, with F114Y, R292A counted along it
Chain of P2Y purinoceptor 2 (Homo sapiens), P41231 [R110A] (P41231 whole entry R110A): as the sequence (P41231 whole entry Y114F) above, with R110A, F114Y counted along it
Chain of P2Y purinoceptor 2 (Homo sapiens), P41231 [Y288F] (P41231 whole entry Y288F): as the sequence (P41231 whole entry Y114F) above, with F114Y, Y288F counted along it
Chain of P2Y purinoceptor 2 (Homo sapiens, UniProt P41231, Y288F) (P41231 whole entry Y288F): as the sequence (P41231 whole entry Y114F) above, with F114Y, Y288F counted along it

In the case of `Cc1ccc2c(c1)C=Cc1cc(C)ccc1C2c1cn(Cc2ccc(C(=O)Nc3nnn[nH]3)o2)c(=O)[nH]c1=S`, the Ratio IC50 in the experiment filed under Homo sapiens [1], in the experiment filed under Homo sapiens [2], in the experiment filed under Homo sapiens [3], in the experiment listed under Homo sapiens [4] and in the experiment filed under Homo sapiens [5] was less than 3 throughout. The inhibition result at P2Y purinoceptor 2 [6] was “Active”.
`CSc1nc(N)c2ncn([C@@H]3O[C@H](COP(=O)(O)OP(=O)(O)OP(=O)(O)O)[C@@H](O)[C@H]3O)c2n1`: the Ratio EC50 in the experiment filed under Homo sapiens [7] worked out at 350.
In the case of `Cc1cccc(Nc2ccc(Nc3cc(S(=O)(=O)O)c(N)c4c3C(=O)c3ccccc3C4=O)cc2C(=O)O)c1C`, the inhibition result (in experiment [8]; in the experiment listed under Homo sapiens [9]; at P2Y purinoceptor 2 [6]) was “Active” each time.
`Nc1ncnc2c1ncn2[C@@H]1O[C@H](COP(=O)(O)OP(=O)(O)OP(=O)(O)O)[C@@H](O)[C@H]1O`: the Ratio EC50 in the experiment listed under Homo sapiens [7] stood at 350.
For the molecule `Nc1c(S(=O)(=O)O)cc(Nc2ccc(Nc3ccccc3Cl)c(C(=O)O)c2)c2c1C(=O)c1ccccc1C2=O`, the inhibition result at P2Y purinoceptor 2 [6] was “Active”.
Turning to `Nc1c(S(=O)(=O)O)cc(Nc2ccccc2)c2c1C(=O)c1ccccc1C2=O`, the inhibition entry (in the experiment filed under Homo sapiens [10]; in [8]; in the experiment listed under Homo sapiens [9]; on P2Y purinoceptor 2 [6]) was “Active” in each case.
As to `O=c1ccn([C@@H]2O[C@H](COP(=O)(O)OP(=O)(O)OP(=O)(O)O)[C@@H](O)[C@H]2O)c(=O)[nH]1` [URIDINE TRIPHOSPHATE], the Ratio EC50 in the experiment listed under Homo sapiens [11] is 10 to 50; in the experiment listed under Homo sapiens [13] it was 10 to 50; in the experiment filed under Homo sapiens [17] it was 10 to 50; in the experiment filed under Homo sapiens [18] it was 100; in the experiment filed under Homo sapiens [21], 50; in the experiment listed under Homo sapiens [22], 10 to 50. Further, the Ratio EC50 in the experiment listed under Homo sapiens [23] was 300; in the experiment listed under Homo sapiens [27], 150; in the experiment filed under Homo sapiens [29], 10 to 50; in the experiment listed under Homo sapiens [7] it was 350; in the experiment filed under Homo sapiens [31] it was more than 100. Also, the result (in experiment [12]; in the experiment filed under Homo sapiens [25]; in experiment [30]) was Active. For the same molecule, the 50% effective concentration (EC50) is 5.61 nM on P2Y purinoceptor 2 [14], 70.6 nM at P2Y purinoceptor 2 [19], 911 nM at P2Y purinoceptor 2 [24] and 996 nM at P2Y purinoceptor 2 [28]. The outcome in [15], in experiment [16], in [20] and in experiment [26] was inactive.
Turning to `Nc1ncnc2c1ncn2[C@@H]1O[C@H](COP(=O)(O)OP(=O)(O)OP(=O)(O)OP(=O)(O)OC[C@@H]2O[C@H](n3cnc4c(N)ncnc43)[C@@H](O)[C@H]2O)[C@@H](O)[C@H]1O`, the result (in [12]; in experiment [15]; in experiment [16]; in [20]; in experiment [32]; in the experiment listed under Homo sapiens [25]) was inactive. The outcome in experiment [26] and in [30] was inactive. Moreover, the Ratio EC50 is 25 in the experiment filed under Homo sapiens [21] and more than 4000 in the experiment listed under Homo sapiens [7].

What is called EC50 is the concentration that produces a half-maximal response.
